Experimental data reported in ChEMBL document CHEMBL4414574, “Structure-Based Discovery and Development of a Series of Potent and Selective Bromodomain and Extra-Terminal Protein Inhibitors” (J Med Chem, 2019).
pIC50: −log10 of the molar value. Activity calls are given as the source filed them. The calls are words filed in the database; no cut-off is given here.

Legend:
[1] = molecular target: T1, Bromodomain-containing protein 4 (Homo sapiens, UniProt O60885); experiment: Displacement of 5-FITC labelled (+)-JQ1 from His6-tagged human BRD4 bromodomain 1 expressed in Escherichia coli BL21(DE3) )-codon plus-RIL cells incubated for 4 hrs in dark condition by fluorescence anisotropy binding assay
[2] = Tmax in ICR mouse at 3 mg/kg, po administered via gavage measured after 0.25 to 24 hrs by UPLC/MS analysis; type: ADME, organism-based; details: in vivo
Method in brief: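 Male ICR mice dosed orally (3, 10 or 100 mg/kg, per line) in 1% DMSO/0.5% HPMC vehicle; plasma drug levels measured.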

CYP3A4 = CYP3A4 (Homo sapiens, UniProt P08684); experiment: Reversible inhibition of CYP3A4 in human liver microsomes at 10 uM using midazolam or testosterone as substrate preincubated for 5 mins followed by NADPH addition and measured after 20 mins relative to control; type: ADME; details: probe midazolam or testosterone
Method in brief: (§1)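 Human liver microsomes 0.2 mg/mL, 100 mM phosphate pH 7.4, 10 μM test compound, probe cocktail (10 μM midazolam, 100 μM testosterone, 10 μM dextromethorphan, 20 μM diclofenac, 100 μM phenacetin, 100 μM mephenytoin); organic solvent <1%; 5 min preincubation at 37 °C, started with NADPH-generating system, 20 min reaction; metabolite formation expressed relative to PBS control.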

[3] = Cmax in ICR mouse at 3 mg/kg, po administered via gavage measured after 0.25 to 24 hrs by UPLC/MS analysis; type: ADME, organism-based; set-up: dose 3 mg/kg, route oral; details: in vivo
Method in brief: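 Male ICR mice dosed orally in 1% DMSO/0.5% HPMC vehicle; plasma or brain drug levels used to derive Tmax, Cmax, AUC0-t, AUC0-inf and T1/2.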

[4] = molecular target: Bromodomain-containing protein 2 (Homo sapiens) (UniProt P25440); experiment: Inhibition of BRD2 bromodomain 1 (unknown origin)
Cytochrome P450 2C9 = Cytochrome P450 2C9 (Homo sapiens, UniProt P11712); experiment: Time-dependent inhibition of CYP2C9 in human liver microsomes at 10 uM using diclofenac as substrate preincubated up to 30 mins followed by NADPH generating system addition and measured after 10 mins; type: ADME
Method in brief: (§2)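 Human liver microsomes 0.2 mg/mL, 100 mM phosphate pH 7.4, 10 μM test compound, preincubated 0, 5, 10 and 30 min at 37 °C; then NADPH plus probe cocktail (5 μM midazolam, 50 μM testosterone, 5 μM dextromethorphan, 10 μM diclofenac, 50 μM phenacetin, 50 μM S-(+)-mephenytoin) added; 10 min reaction; kobs in units of 10^-4/min.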

[5] = molecular target: T1, Bromodomain-containing protein 4; experiment: Inhibition of BRD4 bromodomain 2 (unknown origin)
Cytochrome P450 2D6 = Cytochrome P450 2D6 (Homo sapiens, UniProt P10635); experiment: Time-dependent inhibition of CYP2D6 in human liver microsomes at 10 uM using dextromethorphan as substrate preincubated up to 30 mins followed by NADPH generating system addition and measured after 10 mins; type: ADME; method in brief: as §2
MM1.S [6] = experiment: Antiproliferative activity against human MM1S cells after 72 hrs by CCK8 or SRB assay; type: functional, cell-based
Method in brief: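 IC50 against MM.1S cell proliferation was taken as the mean of three independent experiments, each run in triplicate, reported with SEM.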

[7] = molecular target: Bromodomain-containing protein 2 (Homo sapiens) (UniProt P25440); experiment: Inhibition of BRD2 bromodomain 2 (unknown origin)
Method in brief: (§3)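 Bromodomain binding panel (32 bromodomains) screened at 1 μM; primary binding read-out reported as percent of control, lower values meaning stronger binding.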

MM1.S [8] = experiment: Antitumor activity against human MM1S cells xenografted in SCID mouse assessed as tumor growth at 20 mg/kg, po administered daily relative to control; type: functional
[9] = molecular target: Histone acetyltransferase p300 (Homo sapiens) (UniProt Q09472); experiment: Inhibition of EP300 (unknown origin) at 1 uM; method in brief: as §3
[10] = molecular target: T1, Bromodomain-containing protein 4; experiment: Inhibition of BRD4 bromodomain 1 (unknown origin)
Method in brief: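 BRD4 BD1 (His6-tagged, E. coli BL21(DE3)-expressed, Ni-NTA purified) at 10 nM with 5 nM FITC-labelled (+)-JQ1 tracer; 50 mM HEPES pH 7.4, 150 mM NaCl, 0.5 mM CHAPS, DMSO 2‰ final; graded inhibitor; 4 h dark equilibration at room temperature; fluorescence anisotropy read (ex 485/em 530 nm). IC50 from two independent experiments in duplicate, mean ± SEM.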

[11] = Half life in human liver microsomes at 1 uM preincubated for 5 mins followed by NADPH addition and measured after 5 to 30 mins by LC/MS/MS analysis; type: ADME, Microsome
[12] = Half life in ICR mouse at 3 mg/kg, po administered via gavage measured after 0.25 to 24 hrs by UPLC/MS analysis; type: ADME, organism-based; details: in vivo
Method in brief: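 Male ICR mice dosed orally; vehicle 1% DMSO/0.5% HPMC. Plasma pharmacokinetic parameters, including T1/2, were determined after the single oral dose.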

[13] = AUC (0 to infinity) in ICR mouse at 3 mg/kg, po administered via gavage measured after 0.25 to 24 hrs by UPLC/MS analysis; type: ADME, organism-based; set-up: dose 3 mg/kg, time infinity, route oral; details: in vivo
Method in brief: (§4)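 Male ICR mice were dosed orally in 1% DMSO/0.5% HPMC vehicle. Plasma (and brain, where stated) concentrations gave Tmax, Cmax, T1/2, AUC0-t and AUC0-inf.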

[14] = Solubility of the compound at pH 2 to 7; type: physicochemical; details: buffer
Cytochrome P450 3A4 = Cytochrome P450 3A4 (Homo sapiens, UniProt P08684); experiment: Time-dependent inhibition of CYP3A4 in human liver microsomes at 10 uM using midazolam or testosterone as substrate preincubated up to 30 mins followed by NADPH generating system addition and measured after 10 mins; type: ADME; method in brief: as §2
Cytochrome P450 1A2 = molecular target: T2, Cytochrome P450 1A2 (Homo sapiens, UniProt P05177); experiment: Time-dependent inhibition of CYP1A2 in human liver microsomes at 10 uM using phenacetin as substrate preincubated up to 30 mins followed by NADPH generating system addition and measured after 10 mins; type: ADME; method in brief: as §2
T2 sequence (P05177 whole entry): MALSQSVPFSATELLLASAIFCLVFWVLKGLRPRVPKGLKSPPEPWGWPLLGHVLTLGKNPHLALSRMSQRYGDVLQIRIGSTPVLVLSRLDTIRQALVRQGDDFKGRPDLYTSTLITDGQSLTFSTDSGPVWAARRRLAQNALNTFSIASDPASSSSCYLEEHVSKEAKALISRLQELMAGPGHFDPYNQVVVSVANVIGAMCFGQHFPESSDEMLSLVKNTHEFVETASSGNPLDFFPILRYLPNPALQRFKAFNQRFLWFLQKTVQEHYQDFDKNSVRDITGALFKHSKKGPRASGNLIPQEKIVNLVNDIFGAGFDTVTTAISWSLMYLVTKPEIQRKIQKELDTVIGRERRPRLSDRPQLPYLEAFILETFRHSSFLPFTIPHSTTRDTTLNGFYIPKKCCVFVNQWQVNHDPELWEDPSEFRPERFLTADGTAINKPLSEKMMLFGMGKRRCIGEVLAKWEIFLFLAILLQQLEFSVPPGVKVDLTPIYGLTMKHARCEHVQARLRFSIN

[15] = Intrinsic clearance in human liver microsomes at 1 uM preincubated for 5 mins followed by NADPH addition and measured after 5 to 30 mins by LC/MS/MS analysis; type: ADME, Microsome; details: read-out: CLH
Method in brief: (§5)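 Liver microsomes (0.5 mg/mL) preincubated 5 min at 37 °C with 1 μM compound in 0.1 M phosphate buffer pH 7.4 containing 1 mM EDTA and 5 mM MgCl2; started with 1 mM NADPH; sampled at 0, 5, 10 and 30 min; quenched with cold acetonitrile; parent remaining quantified by LC/MS/MS.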

[16] = Solubility of the compound in water; type: physicochemical; details: buffer
[17] = AUC (0 to t) in ICR mouse at 3 mg/kg, po administered via gavage measured after 0.25 to 24 hrs by UPLC/MS analysis; type: ADME, organism-based; set-up: time upper 24 hr, time lower 0.25 hr, dose 3 mg/kg, route oral; details: in vivo; method in brief: as §4
CYP2C19 = CYP2C19 (Homo sapiens, UniProt P33261); experiment: Reversible inhibition of CYP2C19 in human liver microsomes at 10 uM using mephenytoin as substrate preincubated for 5 mins followed by NADPH generating system addition and measured after 20 mins relative to control; type: ADME; details: probe mephenytoin; method in brief: as §1
[18] = Half life in mouse liver microsomes at 1 uM preincubated for 5 mins followed by NADPH addition and measured after 5 to 30 mins by LC/MS/MS analysis; type: ADME, Microsome; details: mouse liver microsomes
Cytochrome P450 2C19 = Cytochrome P450 2C19 (Homo sapiens, UniProt P33261); experiment: Time-dependent inhibition of CYP2C19 in human liver microsomes at 10 uM using mephenytoin as substrate preincubated up to 30 mins followed by NADPH generating system addition and measured after 10 mins; type: ADME; method in brief: as §2
CYP2C9 = CYP2C9 (Homo sapiens, UniProt P11712); experiment: Reversible inhibition of CYP2C9 in human liver microsomes at 10 uM using diclofenac as substrate preincubated for 5 mins followed by NADPH generating system addition and measured after 20 mins relative to control; type: ADME; details: probe diclofenac; method in brief: as §1
[19] = Intrinsic clearance in mouse liver microsomes at 1 uM preincubated for 5 mins followed by NADPH addition and measured after 5 to 30 mins by LC/MS/MS analysis; type: ADME, Microsome; details: read-out: CLH; method in brief: as §5

Bromodomain-containing protein 2 (Homo sapiens), sequence (P25440 whole entry, looked up): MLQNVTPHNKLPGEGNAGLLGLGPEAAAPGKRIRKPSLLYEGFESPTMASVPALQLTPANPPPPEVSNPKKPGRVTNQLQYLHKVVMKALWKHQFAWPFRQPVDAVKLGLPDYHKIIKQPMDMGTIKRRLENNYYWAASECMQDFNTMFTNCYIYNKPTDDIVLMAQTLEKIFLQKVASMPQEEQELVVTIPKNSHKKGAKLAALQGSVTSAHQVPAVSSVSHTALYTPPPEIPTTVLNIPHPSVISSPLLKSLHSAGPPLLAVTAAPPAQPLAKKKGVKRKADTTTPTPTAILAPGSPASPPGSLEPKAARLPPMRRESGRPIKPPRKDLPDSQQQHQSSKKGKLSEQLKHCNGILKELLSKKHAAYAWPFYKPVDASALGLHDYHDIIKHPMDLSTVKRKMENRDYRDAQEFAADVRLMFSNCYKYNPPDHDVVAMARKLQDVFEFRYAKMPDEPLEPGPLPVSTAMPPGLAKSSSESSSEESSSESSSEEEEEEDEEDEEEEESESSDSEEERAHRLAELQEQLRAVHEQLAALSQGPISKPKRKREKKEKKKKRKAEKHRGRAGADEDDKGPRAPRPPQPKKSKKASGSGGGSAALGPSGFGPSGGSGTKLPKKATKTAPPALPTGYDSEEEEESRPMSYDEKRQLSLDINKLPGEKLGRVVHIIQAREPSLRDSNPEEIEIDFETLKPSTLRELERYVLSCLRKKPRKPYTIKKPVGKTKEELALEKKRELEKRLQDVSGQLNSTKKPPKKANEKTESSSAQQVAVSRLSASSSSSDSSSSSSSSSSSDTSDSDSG
Histone acetyltransferase p300 (Homo sapiens), sequence (Q09472 whole entry): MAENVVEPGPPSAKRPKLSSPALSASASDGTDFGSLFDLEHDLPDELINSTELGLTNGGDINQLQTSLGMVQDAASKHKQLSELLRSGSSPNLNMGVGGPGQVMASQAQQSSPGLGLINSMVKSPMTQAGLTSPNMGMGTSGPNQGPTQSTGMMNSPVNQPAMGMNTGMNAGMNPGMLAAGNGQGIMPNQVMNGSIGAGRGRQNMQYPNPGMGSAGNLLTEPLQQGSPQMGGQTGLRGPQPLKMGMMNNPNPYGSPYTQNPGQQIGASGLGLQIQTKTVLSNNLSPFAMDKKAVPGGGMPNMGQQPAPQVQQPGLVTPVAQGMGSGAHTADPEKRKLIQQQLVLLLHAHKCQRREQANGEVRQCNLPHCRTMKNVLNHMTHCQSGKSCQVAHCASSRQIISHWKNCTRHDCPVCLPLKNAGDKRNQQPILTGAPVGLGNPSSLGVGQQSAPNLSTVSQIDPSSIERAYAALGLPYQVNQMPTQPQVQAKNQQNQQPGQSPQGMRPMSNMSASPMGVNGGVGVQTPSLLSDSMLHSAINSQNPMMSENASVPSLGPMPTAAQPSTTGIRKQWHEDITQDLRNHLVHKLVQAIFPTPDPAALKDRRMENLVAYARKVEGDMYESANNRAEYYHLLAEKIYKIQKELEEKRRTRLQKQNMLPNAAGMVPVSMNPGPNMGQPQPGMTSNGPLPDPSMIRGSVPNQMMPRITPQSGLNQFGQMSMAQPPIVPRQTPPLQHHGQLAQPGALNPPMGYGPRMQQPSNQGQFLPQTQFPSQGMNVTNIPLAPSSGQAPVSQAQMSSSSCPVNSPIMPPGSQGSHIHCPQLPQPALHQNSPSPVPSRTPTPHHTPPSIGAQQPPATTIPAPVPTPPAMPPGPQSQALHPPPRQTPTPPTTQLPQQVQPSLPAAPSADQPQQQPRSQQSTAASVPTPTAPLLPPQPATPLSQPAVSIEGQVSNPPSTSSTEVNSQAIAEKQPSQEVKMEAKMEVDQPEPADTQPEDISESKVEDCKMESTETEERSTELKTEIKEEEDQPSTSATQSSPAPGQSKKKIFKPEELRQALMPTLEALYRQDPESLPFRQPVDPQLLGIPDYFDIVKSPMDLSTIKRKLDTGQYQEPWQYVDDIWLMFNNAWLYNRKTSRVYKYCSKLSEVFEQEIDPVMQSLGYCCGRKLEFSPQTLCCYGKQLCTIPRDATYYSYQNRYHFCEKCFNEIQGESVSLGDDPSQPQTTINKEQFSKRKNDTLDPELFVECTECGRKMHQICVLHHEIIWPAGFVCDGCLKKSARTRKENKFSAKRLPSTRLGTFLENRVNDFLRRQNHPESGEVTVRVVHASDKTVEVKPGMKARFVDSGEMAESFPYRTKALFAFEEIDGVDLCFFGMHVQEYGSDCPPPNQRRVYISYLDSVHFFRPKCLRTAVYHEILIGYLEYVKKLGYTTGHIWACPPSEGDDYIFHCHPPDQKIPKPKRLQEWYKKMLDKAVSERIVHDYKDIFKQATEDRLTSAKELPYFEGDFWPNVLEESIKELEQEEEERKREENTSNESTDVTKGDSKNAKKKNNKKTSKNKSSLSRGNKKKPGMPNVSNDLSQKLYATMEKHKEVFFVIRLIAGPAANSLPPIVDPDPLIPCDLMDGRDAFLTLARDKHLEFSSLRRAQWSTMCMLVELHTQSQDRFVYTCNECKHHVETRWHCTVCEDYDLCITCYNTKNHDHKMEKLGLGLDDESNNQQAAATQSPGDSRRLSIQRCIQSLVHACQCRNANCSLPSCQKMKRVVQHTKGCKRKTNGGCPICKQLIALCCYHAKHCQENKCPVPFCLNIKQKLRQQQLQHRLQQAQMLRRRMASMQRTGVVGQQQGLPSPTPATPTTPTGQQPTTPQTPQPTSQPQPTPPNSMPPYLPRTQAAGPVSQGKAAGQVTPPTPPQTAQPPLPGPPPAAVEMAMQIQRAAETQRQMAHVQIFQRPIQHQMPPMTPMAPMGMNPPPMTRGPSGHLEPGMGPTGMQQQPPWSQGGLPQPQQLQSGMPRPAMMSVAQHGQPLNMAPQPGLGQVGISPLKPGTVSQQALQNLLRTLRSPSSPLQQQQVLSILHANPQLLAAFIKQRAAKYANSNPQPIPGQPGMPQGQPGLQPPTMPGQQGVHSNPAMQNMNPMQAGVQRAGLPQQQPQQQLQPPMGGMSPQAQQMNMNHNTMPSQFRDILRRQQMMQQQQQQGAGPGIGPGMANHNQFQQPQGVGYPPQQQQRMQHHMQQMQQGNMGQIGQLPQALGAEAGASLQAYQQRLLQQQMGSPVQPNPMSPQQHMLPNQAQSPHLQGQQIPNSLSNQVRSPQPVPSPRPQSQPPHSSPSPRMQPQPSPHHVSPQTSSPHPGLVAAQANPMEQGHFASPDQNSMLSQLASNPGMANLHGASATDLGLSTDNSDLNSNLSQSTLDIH
CYP2C19, sequence (P33261 whole entry): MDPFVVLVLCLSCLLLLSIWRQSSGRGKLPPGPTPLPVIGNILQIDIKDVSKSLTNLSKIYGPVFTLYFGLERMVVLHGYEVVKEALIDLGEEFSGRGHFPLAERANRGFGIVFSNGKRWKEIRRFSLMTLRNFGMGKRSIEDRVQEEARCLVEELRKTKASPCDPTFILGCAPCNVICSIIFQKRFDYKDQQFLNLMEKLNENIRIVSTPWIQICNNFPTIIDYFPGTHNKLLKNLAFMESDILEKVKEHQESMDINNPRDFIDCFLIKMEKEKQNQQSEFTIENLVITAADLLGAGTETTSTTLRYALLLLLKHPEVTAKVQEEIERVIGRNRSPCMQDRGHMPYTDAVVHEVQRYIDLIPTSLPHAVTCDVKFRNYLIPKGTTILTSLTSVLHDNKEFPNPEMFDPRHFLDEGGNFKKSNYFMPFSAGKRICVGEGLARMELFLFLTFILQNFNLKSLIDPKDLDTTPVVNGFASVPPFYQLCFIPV
Cytochrome P450 2C19, sequence (P33261 whole entry): as above
Cytochrome P450 2D6, sequence (P10635 whole entry): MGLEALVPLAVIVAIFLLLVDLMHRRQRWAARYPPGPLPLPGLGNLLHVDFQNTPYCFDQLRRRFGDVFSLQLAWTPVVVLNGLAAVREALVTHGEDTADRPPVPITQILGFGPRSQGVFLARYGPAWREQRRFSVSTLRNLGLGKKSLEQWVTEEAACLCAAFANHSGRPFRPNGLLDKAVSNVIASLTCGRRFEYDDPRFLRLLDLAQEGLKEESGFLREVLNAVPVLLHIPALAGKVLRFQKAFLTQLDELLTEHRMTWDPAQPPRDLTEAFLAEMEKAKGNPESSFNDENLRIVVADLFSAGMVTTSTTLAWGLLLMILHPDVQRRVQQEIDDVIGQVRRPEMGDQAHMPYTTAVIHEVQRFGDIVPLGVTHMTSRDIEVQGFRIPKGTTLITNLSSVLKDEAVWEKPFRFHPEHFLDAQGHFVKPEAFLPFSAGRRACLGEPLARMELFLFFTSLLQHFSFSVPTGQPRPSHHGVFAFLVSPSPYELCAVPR

pIC50 [1]: 8.24
Tmax [2]: 18 min
inhibition at 20 min, 10 µM (CYP3A4): 3%
Cmax [3]: 265 ng/mL
inhibition activity call (active/inactive) [4]: Active
TDI (Cytochrome P450 2C9): Not Active
inhibition [5]: Active
TDI (Cytochrome P450 2D6): Not Active
pIC50 (MM1.S [6]): 8.48
inhibition [7]: Active
inhibition [9]: inactive
inhibition [10]: Active
half-life at 1 µM [11]: 31.5 min
half-life [12]: 42 min
AUC(0-inf) [13]: 244 ng·h/mL
solubility [14]: Insoluble
TDI (Cytochrome P450 3A4): Not Active
TDI (Cytochrome P450 1A2): Not Active
microsomal CLint at 1 µM [15]: 44 µL/min/mg
solubility [16]: Insoluble
AUC(0-t) [17]: 243 ng·h/mL
inhibition at 20 min, 10 µM (CYP2C19): 41%
half-life at 1 µM [18]: 3 min
TDI (Cytochrome P450 2C19): Not Active
inhibition at 20 min, 10 µM (CYP2C9): 10%
microsomal CLint at 1 µM [19]: 460 µL/min/mg
Structure (SMILES): Cc1ccc(-n2c(C)nnc2-c2ccc3c(c2)N(C2CC2)C(C)C(=O)N3C)cc1 (configuration not stated)
T/C (MM1.S [8]): 67.4%
